Data reported in ChEMBL document CHEMBL2429747, “Synthesis and biological evaluation of α-galactosylceramide analogues with heteroaromatic rings and varying positions of a phenyl group in the sphingosine backbone” (J Med Chem, 2013).
Activity calls are given as the source filed them. No cut-off for these calls is given here.

How the values were obtained:
HMNC [1] = experiment: Immunomodulatory activity in wild type C57BL/6 mouse HMNC cells assessed as reduction in IL-17 secretion at 25 nM after 72 hrs by ELISA; format: functional, cell-based
Summary of the method: (§1)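 Hepatic mononuclear cells from C57BL/6 mice were isolated on Percoll and grown in RPMI-1640 with 10% FBS, L-glutamine and 2-mercaptoethanol. Cells (2 × 10^5) were stimulated 72 h with 25 nM glycolipid. Supernatant cytokines were measured by sandwich ELISA: overnight 4 °C sample incubation, biotinylated antibody, streptavidin-HRP, TMB, A450. Assays were run in triplicate and repeated 2−3 times; mean ± SD.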

HMNC [2] = experiment: Immunomodulatory activity in wild type C57BL/6 mouse HMNC cells assessed as reduction in IFN-gamma secretion at 25 nM after 72 hrs by ELISA; format: functional, cell-based; summary of the method: as §1
HMNC [3] = experiment: Immunomodulatory activity in wild type C57BL/6 mouse HMNC cells assessed as increase in IL-4 secretion at 25 nM after 72 hrs by ELISA; format: functional, cell-based; summary of the method: as §1
Mus musculus [4] = experiment: In vivo immunomodulatory activity in wild type C57BL/6 mouse assessed as IL-4 level in serum at 2 ug, iv administered as single dose measured at >2 hrs; format: functional, organism-based
Summary of the method: (§2)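 Mice were given a single intravenous injection of 2 μg glycolipid, and serum was collected at set times after injection. Serum cytokines were measured by sandwich ELISA: plates coated with anti-cytokine antibody and blocked with 1% BSA, serum incubated overnight at 4 °C, then biotinylated antibody, streptavidin-HRP and TMB, with absorbance read at 450 nm.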

Mus musculus [5] = experiment: Immunomodulatory activity in PMA- and ionomycin-stimulated wild type C57BL/6 mouse HMNC cells assessed as reduction in IFN-gamma cytokine in cell culture supernatant at 2 ug, ip administered as single dose measured 22 days post immunization by ELISA relative to vehicle-treated control; format: functional, organism-based
Summary of the method: (§3)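 Spinal cord mononuclear cells were isolated at day 22 by Percoll gradient and restimulated 4 h with PMA 50 ng/mL plus ionomycin 1 μg/mL. Supernatant cytokines were measured by sandwich ELISA using capture antibody, biotinylated detection antibody, streptavidin-HRP and TMB. Data are mean ± SD of individual mice, n = 3−4/group.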

Mus musculus [6] = experiment: Immunomodulatory activity in PMA- and ionomycin-stimulated wild type C57BL/6 mouse HMNC cells assessed as inhibition of Th17 differentiation of MOG-specific CD4+ T cells at 2 ug, ip administered as single dose measured 22 days post immunization by brefeldin A staining-based flow cytometric analysis; format: functional, organism-based
Summary of the method: (§4)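 At 22 days post-immunization, mice were perfused with cold PBS. Lumbar spinal cord was minced, digested and homogenized, and mononuclear cells were taken from the 30−70% Percoll interface. Cells were restimulated 4 h with PMA 50 ng/mL and ionomycin 1 μg/mL, with brefeldin A 1 μg/mL for the last 2 h. Cells were surface-stained, fixed in 4% PFA, permeabilized with Triton buffer, stained for CD4, IL-17 and IFN-γ, and analyzed by flow cytometry.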

Mus musculus [7] = experiment: In vivo immunomodulatory activity in wild type C57BL/6 mouse assessed as decrease in IFN-gamma level in serum at 2 ug, iv administered as single dose measured after 12 to 24 hrs; format: functional, organism-based; summary of the method: as §2
Mus musculus [8] = experiment: Immunomodulatory activity in PMA- and ionomycin-stimulated wild type C57BL/6 mouse HMNC cells assessed as inhibition of Th1 differentiation of MOG-specific CD4+ T cells at 2 ug, ip administered as single dose measured 22 days post immunization by brefeldin A staining-based flow cytometric analysis; format: functional, organism-based; summary of the method: as §4
Mus musculus [9] = organism: Mus musculus; experiment: Antiautoimmune disease activity in wild type C57BL/6 mouse experimental autoimmune encephalitis model assessed as delay in disease onset at 2 ug, […] as single dose measured up to 30 days; format: functional, organism-based
Summary of the method: (§5)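 Wild-type B6 mice received 2D2 TCR-transgenic lymphocytes containing 1 × 10^6 Va3.2+Vβ11+ CD4+ T cells via the tail vein. After 24 h, mice were immunized sc in each flank with 200 μg MOG35−55 in incomplete Freund's adjuvant with 200 μg M. tuberculosis. Pertussis toxin was given ip on day 0 and day 2. A single 2 μg dose was mixed into the antigen emulsion at immunization. EAE clinical score was followed; n = 8/group from two experiments, mean ± SEM.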

Mus musculus [10] = experiment: In vivo immunomodulatory activity in wild type C57BL/6 mouse assessed as IL-4 level in serum at 2 ug, iv administered as single dose measured at 2 hrs; format: functional, organism-based; summary of the method: as §2
Mus musculus [11] = organism: Mus musculus; experiment: Antiautoimmune disease activity in wild type C57BL/6 mouse experimental autoimmune encephalitis model assessed as reduction in disease pathogenicity at 2 ug, […] as single dose measured up to 30 days; format: functional, organism-based; summary of the method: as §5
Mus musculus [12] = experiment: Immunomodulatory activity in PMA- and ionomycin-stimulated wild type C57BL/6 mouse HMNC cells assessed as reduction in IL-17 cytokine in cell culture supernatant at 2 ug, ip administered as single dose measured 22 days post immunization by ELISA relative to vehicle-treated control; format: functional, organism-based; summary of the method: as §3
Mus musculus [13] = experiment: Antiautoimmune disease activity in wild type C57BL/6 mouse experimental autoimmune encephalitis model assessed as reduction in mononuclear cells infiltration into white matter at 2 ug, ip administered as single dose measured on day 18 post immunization by H & E staining-based analysis relative to vehicle-treated control; format: functional, organism-based
Mus musculus [14] = experiment: In vivo immunomodulatory activity in wild type C57BL/6 mouse assessed as decrease in IL-17 level in serum at 2 ug, iv administered as single dose measured at 12 to 24 hrs; format: functional, organism-based; summary of the method: as §2

SMILES	Activity (HMNC [1])	Activity (HMNC [2])	Activity (HMNC [3])	Activity (Mus musculus [4])	Activity (Mus musculus [5])	Activity (Mus musculus [6])	Activity (Mus musculus [7])	Activity (Mus musculus [8])	Activity (Mus musculus [9])	Activity (Mus musculus [10])	Activity (Mus musculus [11])	Activity (Mus musculus [12])	Activity (Mus musculus [13])	Activity (Mus musculus [14])
CCCCCCCCCCCCCCCCCCCCCCCCCC(=O)N[C@@H](CO[C@H]1O[C@H](CO)[C@H](O)[C@H](O)[C@H]1O)[C@H](O)[C@H](O)c1cnn(CCCCCc2ccc(CC)cc2)c1	Active	Active	Active	–	–	–	–	–	–	–	–	–	–	–
CCCCCCCCCCCCCCCCCCCCCCCCCC(=O)N[C@@H](CO[C@H]1O[C@H](CO)[C@H](O)[C@H](O)[C@H]1O)[C@H](O)[C@H](O)c1cnn(CCCCCCc2ccc(C)cc2)c1	Active	Active	Active	–	–	–	–	–	–	–	–	–	–	–
CCCCCCCCCCCCCCCCCCCCCCCCCC(=O)N[C@@H](CO[C@H]1O[C@H](CO)[C@H](O)[C@H](O)[C@H]1O)[C@H](O)[C@H](O)c1cnn(CCCCc2ccc(CCC)cc2)c1	Active	Active	Active	–	–	–	–	–	–	–	–	–	–	–
CCCCCCCCCCCCCCCCCCCCCCCCCC(=O)N[C@@H](CO[C@H]1O[C@H](CO)[C@H](O)[C@H](O)[C@H]1O)[C@H](O)[C@H](O)c1cnn(Cc2ccc(CCCCCC)cc2)c1	Active	Active	Active	–	–	–	–	–	–	–	–	–	–	–
CCCCCCCCCCCCCCCCCCCCCCCCCC(=O)N[C@@H](CO[C@H]1O[C@H](CO)[C@H](O)[C@H](O)[C@H]1O)[C@H](O)[C@H](O)CCCCCCCCCCCCCC	–	–	–	inactive	inactive	inactive	inactive	inactive	inactive	Active	Active	inactive	–	–
CCCCCCCCCCCCCCCCCCCCCCCCCC(=O)N[C@@H](CO[C@H]1O[C@H](CO)[C@H](O)[C@H](O)[C@H]1O)[C@H](O)[C@H](O)c1cnn(CCc2ccc(CCCCC)cc2)c1	inactive	inactive	inactive	–	–	–	–	–	–	–	–	–	–	–
CCCCCCCCCCCCCCCCCCCCCCCCCC(=O)N[C@@H](CO[C@H]1O[C@H](CO)[C@H](O)[C@H](O)[C@H]1O)[C@H](O)[C@H](O)c1cnn(CCCc2ccc(CCCC)cc2)c1	Active	Active	Active	inactive	Active	Active	inactive	Active	Active	Active	Active	Active	Active	Active
CCCCCCCCCCCCCCCCCCCCCCCCCC(=O)N[C@@H](CO[C@H]1O[C@H](CO)[C@H](O)[C@H](O)[C@H]1O)[C@H](O)[C@H](O)c1cnn(CCCCCCCc2ccccc2)c1	Active	Active	Active	–	–	–	–	–	–	–	–	–	–	–
